High-throughput results deposited in PubChem BioAssay by several laboratories.
Wee1 degr inh – human Wee1 degradation inhibition, primary screen. HeLa Luc-Wee1K328M stability, luciferase luminescence; 100% = proteasome inhibitor MG132 effect. reporter increase, % at 5 µM. P30291. actives 1.2% (n = 220,000);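 active = activation above the mean of all tested compounds plus 3 SD, set per screening run, cut at about 8.8% in these data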;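 also: cells exposed to compound for 20 h before luminescence read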
TNF necrop inh – TNF-alpha cell death inhibition in Jurkat FADD-/- cells; Jurkat FADD-/- TNF necroptosis rescue, ATP luminescence, 24 h; 0 = TNF only, 100 = no-TNF cells; activation (protection from cell death), % at 10 µM; actives 0.068% (n = 220,000);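 active = activation, meaning protection from cell death, of at least 50% relative to plate controls; inactive = activation below 50%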;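 also: necroptosis triggered by 40 ng/mL TNF-alpha added together with compound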
L929 necroptosis – L929 zVAD cell death inhibition | L929 zVAD necroptosis rescue, ATP luminescence, 24 h; with zVAD 60 µM | viability rescue, % at 10 µM | AID 1377 | actives 0.38% (n = 220,000);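 active = activation, scaled between plate controls, above about 75%, limit read from the data; inactive = activation under that limit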
RBBP9 inhibitor – blocks human serine hydrolase RBBP9; recombinant RBBP9, FP-Rh probe fluorescence polarization; inhibition, % at 7.94 µM; actives 0.2% (n = 220,000); AID 1515;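 active = inhibition above the campaign mean of all tested compounds plus 3 SD, cut at about 14% in these data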
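Assay system: recombinant human RBBP9; Reagent: Serine-hydrolase probe FP-Rh, 375 nM pre-mixing; Doses: 7.94 µM single dose, 0.794% DMSO; Incubation: 30 min then 45 min, 25 °C; Detection: fluorescence polarization (mP), excitation 525 nm, emission 598 nm; Evaluation: percent inhibition from mP, scaled between DMSO and no-protein wells.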
PfM18AAP inh – PfM18AAP enzyme inhibition. recombinant PfM18AAP, H-Glu-NHMec fluorogenic cleavage. inhibition, % at 7.35 µM. actives 1.2% (n = 290,000). AID 1822;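 active = inhibition above the campaign mean inhibition over all tested compounds plus 3 SD, cut at about 28% in these data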
p97 ATPase inh – inhibitors of human p97 ATPase. P55072. recombinant p97 ATPase, Kinase-Glo ATP luminescence, 3 h. inhibition, % at 8 µM. actives 0.42% (n = 220,000); in the data active = inhibition above about 15%
Target sequence (P55072 whole entry, looked up): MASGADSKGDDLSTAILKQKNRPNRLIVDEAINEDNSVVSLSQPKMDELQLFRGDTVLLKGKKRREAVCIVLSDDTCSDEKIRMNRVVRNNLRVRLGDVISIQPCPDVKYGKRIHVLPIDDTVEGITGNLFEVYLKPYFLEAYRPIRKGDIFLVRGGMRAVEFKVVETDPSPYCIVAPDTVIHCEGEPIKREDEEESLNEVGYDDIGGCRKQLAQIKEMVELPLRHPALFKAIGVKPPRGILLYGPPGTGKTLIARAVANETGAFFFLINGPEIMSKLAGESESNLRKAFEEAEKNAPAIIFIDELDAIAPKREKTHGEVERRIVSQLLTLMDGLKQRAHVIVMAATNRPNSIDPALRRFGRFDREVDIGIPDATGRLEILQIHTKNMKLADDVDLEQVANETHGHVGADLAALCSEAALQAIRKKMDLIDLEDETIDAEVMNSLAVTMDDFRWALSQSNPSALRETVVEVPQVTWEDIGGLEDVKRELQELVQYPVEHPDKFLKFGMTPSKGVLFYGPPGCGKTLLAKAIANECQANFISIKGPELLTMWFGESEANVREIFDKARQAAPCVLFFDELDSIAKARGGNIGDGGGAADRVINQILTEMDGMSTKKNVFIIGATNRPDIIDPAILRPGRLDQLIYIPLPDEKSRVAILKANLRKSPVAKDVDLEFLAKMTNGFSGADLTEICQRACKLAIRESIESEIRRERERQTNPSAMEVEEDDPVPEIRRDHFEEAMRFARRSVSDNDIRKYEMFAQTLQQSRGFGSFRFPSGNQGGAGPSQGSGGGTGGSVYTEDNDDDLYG
A number is an active result; ! = a repeat was not active. A selection: hits, their analogues and other compounds. The true share with any hit is near 2.7%.

`CCOCc1cc(=O)[nH]c(SC)n1` gave Wee1 degr inh inactive, TNF necrop inh inactive, L929 necroptosis inactive, RBBP9 inhibitor inactive, PfM18AAP inh inactive and p97 ATPase inh inactive.
Screening Cc1ccc2nc3sc(C(=O)Nc4c(C)[nH]c(=O)[nH]c4=O)c(N)c3cc2c1 returned Wee1 degr inh inactive, TNF necrop inh inactive, L929 necroptosis inactive, RBBP9 inhibitor inactive, PfM18AAP inh inactive and p97 ATPase inh inactive.
`CCOC(=O)/C=C/C(=O)Nc1ccc(S(=O)(=O)N(C)c2ccccc2)cc1` gave Wee1 degr inh 10, TNF necrop inh inactive, L929 necroptosis inactive, RBBP9 inhibitor inactive, PfM18AAP inh inactive and p97 ATPase inh inactive.
`CCOc1ccc(OCc2ccc(C(=O)N/N=C(\C)c3ccccn3)cc2)cc1` gave Wee1 degr inh 9.6, TNF necrop inh inactive, L929 necroptosis inactive, RBBP9 inhibitor inactive, PfM18AAP inh inactive and p97 ATPase inh inactive.
`CCCOc1ccc(/C(O)=C2/C(=O)C(=O)N(CCCn3ccnc3)C2c2ccc(C)o2)cc1` (centres undefined) gave Wee1 degr inh 9.7, TNF necrop inh inactive, L929 necroptosis inactive, RBBP9 inhibitor inactive, PfM18AAP inh inactive and p97 ATPase inh inactive.
Screening CN1C/C(=C/c2cccnc2)C(=O)/C(=C/c2cccnc2)C1 returned Wee1 degr inh inactive, TNF necrop inh 80, L929 necroptosis inactive, RBBP9 inhibitor inactive, PfM18AAP inh inactive and p97 ATPase inh inactive.
Screening NS(=O)(=O)c1cc(C(=O)N=Nc2c(O)[nH]c3ccccc23)ccc1Cl returned Wee1 degr inh inactive, TNF necrop inh inactive, L929 necroptosis inactive, RBBP9 inhibitor inactive, PfM18AAP inh inactive and p97 ATPase inh inactive.
`COc1cc(C(C(=O)Nc2c(C)cccc2C)N(C)C(=O)c2ccc(-n3cnnn3)cc2)ccc1O` (centres undefined) gave Wee1 degr inh inactive, TNF necrop inh inactive, L929 necroptosis inactive, RBBP9 inhibitor inactive, PfM18AAP inh inactive and p97 ATPase inh inactive.
For O=S(=O)(c1cnc[nH]1)N1CCCCCC1 the results were Wee1 degr inh 13, TNF necrop inh inactive, L929 necroptosis inactive, RBBP9 inhibitor inactive, PfM18AAP inh inactive and p97 ATPase inh inactive.
CCCCNC(=O)Oc1cc(CCl)on1 was read as Wee1 degr inh inactive, TNF necrop inh inactive, L929 necroptosis inactive, RBBP9 inhibitor inactive, PfM18AAP inh inactive and p97 ATPase inh inactive.
O=C1c2c(O)cc(O)cc2O[C@H](c2ccc(O)c(O)c2)[C@@H]1O was read as Wee1 degr inh inactive, RBBP9 inhibitor inactive, PfM18AAP inh 82 and p97 ATPase inh inactive.
Screening Cc1ccc(C)c(NC(=S)Nc2cccc3cnccc23)c1 returned Wee1 degr inh inactive, TNF necrop inh inactive, L929 necroptosis inactive, RBBP9 inhibitor inactive, PfM18AAP inh inactive and p97 ATPase inh inactive.
Cc1ccc2oc(C(=O)N3CCN(CC(=O)NC(C)C)CC3)c(C)c2c1 was read as PfM18AAP inh inactive.
For Cc1c(C)c2ccc(OCC(=O)Nc3ccc(S(N)(=O)=O)cc3)c(C)c2oc1=O the results were PfM18AAP inh inactive.
CC(C)Cc1nnc(NC(=O)c2cc(-c3ccccc3)nc3ccccc23)s1 was read as Wee1 degr inh inactive, TNF necrop inh inactive, L929 necroptosis inactive, RBBP9 inhibitor inactive, PfM18AAP inh inactive and p97 ATPase inh inactive.
For C[C@]12CC[C@@H]3c4cc(O)c(O)cc4CC[C@H]3[C@@H]1CC[C@@H]2O the results were Wee1 degr inh inactive, RBBP9 inhibitor 24, PfM18AAP inh 67 and p97 ATPase inh inactive.
`O=C1CCCC2=C1C(c1ccc(O)c(O)c1)c1c(ccc3ncccc13)N2` (centres undefined) gave Wee1 degr inh inactive, TNF necrop inh inactive, L929 necroptosis inactive, RBBP9 inhibitor inactive, PfM18AAP inh 77 and p97 ATPase inh inactive.
For CCOC(=O)NNc1ccc2nonc2c1[N+](=O)[O-] the results were Wee1 degr inh inactive, TNF necrop inh inactive, L929 necroptosis inactive, RBBP9 inhibitor inactive, PfM18AAP inh inactive and p97 ATPase inh 21.
Nc1nc(Nc2ccccc2F)nc(NCc2ccccc2)c1[N+](=O)[O-] was read as Wee1 degr inh 9.6, TNF necrop inh inactive, L929 necroptosis inactive, RBBP9 inhibitor inactive, PfM18AAP inh inactive and p97 ATPase inh inactive.
Cc1[nH]c(=S)[nH]c(=O)c1Cc1ccccc1 was read as Wee1 degr inh inactive, TNF necrop inh inactive, L929 necroptosis inactive, RBBP9 inhibitor inactive, PfM18AAP inh 31 and p97 ATPase inh inactive.
Screening COc1cc([C@H]2Oc3cc([C@H]4Oc5cc(O)cc(O)c5C(=O)[C@@H]4O)ccc3O[C@@H]2CO)ccc1O returned PfM18AAP inh inactive.
For Cc1ccc(N2CC(C(=O)N3CCN(Cc4ccc5c(c4)OCO5)CC3)CC2=O)cc1 (centres undefined) the results were PfM18AAP inh inactive.
For CCC1Oc2ccccc2N(CC(=O)NC2CCCCC2C)C1=O (centres undefined) the results were PfM18AAP inh inactive.
`O=C(Nc1nncs1)c1ccc(S(=O)(=O)c2ccccc2)cc1` gave Wee1 degr inh 9.3, TNF necrop inh inactive, L929 necroptosis inactive, RBBP9 inhibitor inactive, PfM18AAP inh inactive and p97 ATPase inh inactive.
For COCCNC(=O)Cn1cc(C(=S)N2CCOCC2)c2ccccc21 the results were Wee1 degr inh 9.8, TNF necrop inh inactive, L929 necroptosis inactive, RBBP9 inhibitor inactive, PfM18AAP inh inactive and p97 ATPase inh inactive.
For CCN1/C(=C/c2ccc3cc(C)ccc3[n+]2CC)Sc2ccccc21 the results were Wee1 degr inh inactive, TNF necrop inh inactive, L929 necroptosis inactive, RBBP9 inhibitor inactive, PfM18AAP inh 49 and p97 ATPase inh inactive.
COC(=O)c1sc(S(=O)(=O)N2CCC(C(=O)O)CC2)c(C(=O)OC)c1C was read as Wee1 degr inh inactive, TNF necrop inh inactive, L929 necroptosis 83, RBBP9 inhibitor inactive, PfM18AAP inh inactive and p97 ATPase inh inactive.
For O=C(CSc1nnnn1Cc1ccccc1)Nc1ccccc1 the results were Wee1 degr inh 9.3, TNF necrop inh inactive, L929 necroptosis inactive, RBBP9 inhibitor inactive, PfM18AAP inh inactive and p97 ATPase inh inactive.
Screening Cc1ccc(Cl)cc1NC(=S)N(CCCN1CCOCC1)Cc1ccco1 returned Wee1 degr inh inactive, TNF necrop inh inactive, L929 necroptosis inactive, RBBP9 inhibitor inactive, PfM18AAP inh inactive and p97 ATPase inh inactive.
`Cc1scc(-c2n[nH]c(=S)n2Cc2ccccc2)c1C` gave Wee1 degr inh inactive, TNF necrop inh inactive, L929 necroptosis inactive, RBBP9 inhibitor inactive, PfM18AAP inh 32 and p97 ATPase inh inactive.
`COc1cc(C(=O)Oc2cccc(C(=S)N3CCOCC3)c2)cc(OC)c1OC` gave PfM18AAP inh inactive.
